For four compounds, Activity results are on record in ChEMBL document CHEMBL1143773, “Synthesis and studies on antidepressant and anticonvulsant activities of some 3-(2-furyl)-pyrazoline derivatives” (Eur J Med Chem, 2007).

The test system of series [1] is Mus musculus. The series can be described thus: Anticonvulsant activity against metrazole-induced seizures in Albino mouse at 300 mg/kg, ip after 4 hrs by scMet assay. The format is functional, organism-based. Further details: dose 300 mg/kg. An outline of the steps:
(§1)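 Phase I protocol of the NINCDS antiepileptic drug development programme in albino mice, covering MES, subcutaneous pentylenetetrazole (metrazol) and rotarod neurotoxicity. Doses were 30, 100 and 300 mg/kg, read at 1/2 h and 4 h. One animal per dose and time point, scored as 0/1 (no activity) or 1/1 (noticeable activity).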

For series [2], the system named is Mus musculus. Description: Anticonvulsant activity against metrazole-induced seizures in Albino mouse at 30 mg/kg, ip after 4 hrs by scMet. The format is functional, organism-based. More on the design: dose 30 mg/kg. An outline of the steps:
as §1

Series [3] concerns Mus musculus. The series can be described thus: Anticonvulsant activity against metrazole-induced seizures in Albino mouse at 30 mg/kg, ip after 30 mins by scMet assay. Further details: dose 30 mg/kg. The format is functional, organism-based. An outline of the steps:
as §1

For series [4], the system named is Mus musculus. Description: Neurotoxicity in Albino mouse at 30 mg/kg, ip after 4 hrs by RotaRod test. The format is toxicity, organism-based. Further details: dose 30 mg/kg, route intraperitoneal. The settings on record: in vivo. An outline of the steps:
as §1
(Falling from the rotarod earlier than controls is read as motor impairment.)

Series [5] has as its system Mus musculus. Description: Anticonvulsant activity in Albino mouse by MES test at 100 mg/kg, ip after 30 mins. The format is functional, organism-based. Further details: dose 100 mg/kg. The gist of the method: as §1
The test system of series [6] is Mus musculus. The series can be described thus: Neurotoxicity in Albino mouse at 300 mg/kg, ip after 4 hrs by RotaRod test. The format is toxicity, organism-based. Further details: dose 300 mg/kg, route intraperitoneal. The settings on record: in vivo. The gist of the method: as §1
In series [7] the test system is Mus musculus. The series can be described thus: Anticonvulsant activity against metrazole-induced seizures in Albino mouse at 100 mg/kg, ip after 4 hrs by scMet assay. The format is functional, organism-based. More on the design: dose 100 mg/kg. An outline of the steps: as §1
Series [8] relates to Mus musculus. Description: Anticonvulsant activity in Albino mouse at 300 mg/kg, ip after 4 hrs by MES test. The format is functional, organism-based. Further details: dose 300 mg/kg. The gist of the method: as §1
Series [9] has as its system Mus musculus. Description: Anticonvulsant activity in Albino mouse at 100 mg/kg, ip after 4 hrs by MES test. The format is functional, organism-based. More on the design: dose 100 mg/kg. An outline of the steps:
as §1

Series [10] has as its system Mus musculus. The series can be described thus: Neurotoxicity in Albino mouse at 300 mg/kg, ip after 30 mins by RotaRod test. The settings on record: in vivo, 0.5 h. More on the design: dose 300 mg/kg, route intraperitoneal. The format is toxicity, organism-based. An outline of the steps: as §1
Series [11] deals with Mus musculus. Description: Anticonvulsant activity in Albino mouse by MES test at 300 mg/kg, ip after 30 mins. The format is functional, organism-based. Further details: dose 300 mg/kg. The gist of the method:
as §1

The subject of series [12] is Mus musculus. The series can be described thus: Anticonvulsant activity in Albino mouse by MES test at 30mg/kg, ip after 30 mins. The format is functional, organism-based. An outline of the steps: as §1
Series [13] has as its system Mus musculus. The series can be described thus: Anticonvulsant activity against metrazole-induced seizures in Albino mouse at 100 mg/kg, ip after 30 mins by scMet assay. The format is functional, organism-based. More on the design: dose 100 mg/kg. An outline of the steps: as §1
Series [14] relates to Mus musculus. The series can be described thus: Neurotoxicity in Albino mouse at 100 mg/kg, ip after 4 hrs by RotaRod test. The format is toxicity, organism-based. More on the design: dose 100 mg/kg, route intraperitoneal. The settings on record: in vivo. An outline of the steps: as §1
The test system of series [15] is Mus musculus. Description: Anticonvulsant activity in Albino mouse at 30 mg/kg, ip after 4 hrs by MES test. The format is functional, organism-based. Further details: dose 30 mg/kg. An outline of the steps:
as §1

Series [16] concerns Mus musculus. Description: Neurotoxicity in Albino mouse at 100 mg/kg, ip after 30 mins by RotaRod test. The format is toxicity, organism-based. Further details: dose 100 mg/kg, route intraperitoneal. The conditions noted are these: in vivo, 0.5 h. The gist of the method: as §1
Series [17] concerns Mus musculus. The series can be described thus: Antidepressant activity in Albino mouse assessed as duration of immobility at 10 mg/kg, ip by forced-swimming test relative to control. The format is functional. The settings on record: route intraperitoneal. The gist of the method: (§2)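 Porsolt forced-swim test in albino mice. Drug given ip at 0.5 ml/20 g body weight, 1 h before testing. Controls received 1% aqueous Tween 80. Each mouse was placed singly in a water-filled Plexiglas cylinder for 6 min. Immobility (floating upright with only slight movements to stay afloat) was timed over the last 4 min.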

Series [18] concerns Mus musculus. The series can be described thus: Neurotoxicity in Albino mouse at 30 mg/kg, ip after 30 mins by RotaRod test. The format is toxicity, organism-based. More on the design: dose 30 mg/kg, route intraperitoneal. The settings on record: in vivo, 0.5 h. An outline of the steps:
as §1

Series [19] relates to Mus musculus. The series can be described thus: Antidepressant activity in Albino mouse assessed as duration of immobility at 10 mg/kg, ip by forced-swimming test. The conditions noted are these: route intraperitoneal. The format is functional. The gist of the method: as §2
The subject of series [20] is Mus musculus. Description: Anticonvulsant activity against metrazole-induced seizures in Albino mouse at 300 mg/kg, ip after 30 mins by scMet assay. The format is functional, organism-based. Further details: dose 300 mg/kg. An outline of the steps:
as §1

Molecules are shown by their SMILES. Calls of active or inactive are those of the source. The rule behind the calls is not given here.

In the case of `CCNC(=S)N1N=C(c2ccco2)CC1c1ccccc1` (stereo not given), the outcome in the series with Mus musculus [1], in the series on Mus musculus [2], in the series with Mus musculus [3], with Mus musculus [5], in the series with Mus musculus [7] and in the series with Mus musculus [8] was inactive. In addition, the outcome in the series on Mus musculus [9], in the series on Mus musculus [11], in the series on Mus musculus [12], in the series with Mus musculus [13] and in the series with Mus musculus [15] was inactive. In addition, the Activity entry in the series with Mus musculus [4] is listed as “Not Active”; with Mus musculus [6] it was “Not Active”; with Mus musculus [10] it was “Not Active”; in the series with Mus musculus [14], “Not Active”; in the series on Mus musculus [16] it was “Not Active”; in the series on Mus musculus [17], -33.8%. Also, the Activity entry in the series with Mus musculus [18] was “Not Active”; with Mus musculus [19], 139 s. For the same compound, in the series with Mus musculus [20], the result was Active.

`NC(=S)N1N=C(c2ccco2)CC1c1ccco1` (stereo not given): the result with Mus musculus [1], in the series with Mus musculus [2], in the series on Mus musculus [5], with Mus musculus [7], with Mus musculus [9] and in the series on Mus musculus [11] was inactive. For the same compound, the outcome in the series on Mus musculus [12] and in the series with Mus musculus [15] was inactive. For the same compound, the result in the series with Mus musculus [3], in the series with Mus musculus [8], in the series on Mus musculus [13] and in the series with Mus musculus [20] was Active. For the same compound, the Activity entry with Mus musculus [4] is recorded as “Not Active”; in the series on Mus musculus [6], “Not Active”; in the series with Mus musculus [10] it was “Not Active”; in the series on Mus musculus [14], “Not Active”; in the series with Mus musculus [16], “Not Active”; with Mus musculus [17], -13.33%. Further, the Activity result is reported as “Not Active” with Mus musculus [18] and 182 s with Mus musculus [19].

As for `CNC(=S)N1N=C(c2ccco2)CC1c1ccco1` (stereo not given), the result in the series on Mus musculus [1], with Mus musculus [7], with Mus musculus [8], in the series on Mus musculus [9] and with Mus musculus [15] was Active. The result in the series with Mus musculus [2], in the series with Mus musculus [3], with Mus musculus [5], in the series on Mus musculus [11], in the series on Mus musculus [12] and with Mus musculus [13] was inactive. Besides, the outcome in the series on Mus musculus [20] was inactive. Further, the Activity entry is given as “Not Active” in the series on Mus musculus [4]; “Not Active” in the series on Mus musculus [6]; “Not Active” in the series on Mus musculus [10]; “Not Active” in the series with Mus musculus [14]; “Not Active” in the series on Mus musculus [16]; -11.42% in the series with Mus musculus [17]. In addition, the Activity entry is reported as “Not Active” with Mus musculus [18] and 186 s in the series on Mus musculus [19].

Turning to `C=CCNC(=S)N1N=C(c2ccco2)CC1c1ccccc1` (stereo not given), the outcome with Mus musculus [1], in the series on Mus musculus [2], in the series on Mus musculus [3], in the series on Mus musculus [7], with Mus musculus [8] and in the series with Mus musculus [9] was inactive. In addition, the result with Mus musculus [12], with Mus musculus [13], in the series with Mus musculus [15] and with Mus musculus [20] was inactive. The Activity entry in the series on Mus musculus [4] is listed as “Not Active”; in the series on Mus musculus [6], “Not Active”; with Mus musculus [10] it was “Not Active”; with Mus musculus [14], “Not Active”; in the series on Mus musculus [16] it was “Not Active”; in the series with Mus musculus [17] it was -9.52%. For the same compound, the Activity entry was “Not Active” in the series with Mus musculus [18] and 190 s with Mus musculus [19]. In addition, the result in the series with Mus musculus [5] and in the series on Mus musculus [11] was Active.
